Data set [1] deals with T1, chondroitin 2-O-sulfotransferase Ust (Homo sapiens, UniProt Q9Y2C2).
T1 sequence (Q9Y2C2 1-406): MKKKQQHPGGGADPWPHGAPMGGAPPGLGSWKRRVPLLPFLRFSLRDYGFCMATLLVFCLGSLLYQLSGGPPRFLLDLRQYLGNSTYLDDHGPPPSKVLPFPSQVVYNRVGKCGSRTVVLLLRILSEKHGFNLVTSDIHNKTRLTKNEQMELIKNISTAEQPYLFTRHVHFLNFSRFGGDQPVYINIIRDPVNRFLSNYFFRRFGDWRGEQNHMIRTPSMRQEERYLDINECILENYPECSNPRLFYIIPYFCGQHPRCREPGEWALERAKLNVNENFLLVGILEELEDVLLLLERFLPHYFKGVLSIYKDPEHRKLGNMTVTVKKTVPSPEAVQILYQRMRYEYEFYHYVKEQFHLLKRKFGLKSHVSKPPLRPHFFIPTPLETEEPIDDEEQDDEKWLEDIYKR
Put plainly: sulfotransferase specificity panel. The class given is biochemical.

A short description of data set [2]: liver microsome stability. The class given is in vitro ADME. Conditions: mouse. (Microsomes from liver hold many membrane-bound enzymes, among them those of drug oxidation.)
The target in data set [3] is heparan 3-O-sulfotransferase Hs3st1 (Homo sapiens, UniProt O14792). Put plainly: sulfotransferase specificity panel. The format is biochemical.
heparan 3-O-sulfotransferase Hs3st1, sequence (O14792 21-307): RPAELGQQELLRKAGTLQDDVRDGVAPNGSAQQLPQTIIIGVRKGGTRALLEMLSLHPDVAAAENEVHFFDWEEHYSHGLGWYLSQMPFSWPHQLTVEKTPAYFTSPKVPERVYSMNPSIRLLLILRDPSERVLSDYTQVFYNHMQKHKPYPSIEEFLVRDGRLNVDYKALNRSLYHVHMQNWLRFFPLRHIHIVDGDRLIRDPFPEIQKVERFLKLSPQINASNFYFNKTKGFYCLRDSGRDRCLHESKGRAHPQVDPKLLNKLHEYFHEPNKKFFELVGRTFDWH
Data set [4] deals with NIH3T3 fibroblasts. Put plainly: CS-E expression in fibroblasts. The class given is cell-based.
The test system of data set [5] is Neu7 astrocytes. Put plainly: disaccharide composition of secreted CSPGs. The class given is cell-based.
Data set [6] has as its system DRG neurons. Put plainly: in vitro CSPG boundary assay. The class given is cell-based, rat. Conditions: CSPGs from treated vs untreated Neu7 astrocytes. In a few lines: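 Boundary assay: purified CSPGs from Neu7 astrocytes treated with or without test compound were mixed with Texas Red dye and spotted onto glass coverslips. DRG neurons were plated on the coverslips, and the percentage of neurites crossing the CSPG boundary was scored. Mean ± S.E.M. from five experiments, 20-40 cells each.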

A short description of data set [7]: in vivo pharmacokinetics after intravenous injection. On the set-up: species or system rats. The note with it: rat, 3 mg/kg.
Data set [8] deals with T2, Chst15 (Homo sapiens, UniProt Q7LFX5).
T2 sequence (Q7LFX5 1-561): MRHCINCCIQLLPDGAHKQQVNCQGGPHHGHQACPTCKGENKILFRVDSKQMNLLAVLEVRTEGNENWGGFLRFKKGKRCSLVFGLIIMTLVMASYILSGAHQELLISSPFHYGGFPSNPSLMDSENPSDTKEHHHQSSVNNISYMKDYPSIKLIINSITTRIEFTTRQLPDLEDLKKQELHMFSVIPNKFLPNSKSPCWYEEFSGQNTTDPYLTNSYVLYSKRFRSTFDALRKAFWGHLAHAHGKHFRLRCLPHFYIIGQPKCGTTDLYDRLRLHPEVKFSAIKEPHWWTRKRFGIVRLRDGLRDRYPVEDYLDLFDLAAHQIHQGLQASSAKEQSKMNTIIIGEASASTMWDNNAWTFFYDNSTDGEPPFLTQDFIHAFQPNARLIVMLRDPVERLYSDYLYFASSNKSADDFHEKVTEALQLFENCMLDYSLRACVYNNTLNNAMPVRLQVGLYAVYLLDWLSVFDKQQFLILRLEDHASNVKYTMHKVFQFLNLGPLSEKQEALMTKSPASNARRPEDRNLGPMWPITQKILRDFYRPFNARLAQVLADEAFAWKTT
Put plainly: [35S]-labeling assay. The note with it: 25 μM of inhibitor; normalized to the inhibition by compound 19; three independent measurements. The class given is biochemical.

The target of data set [9] is T3, chondroitin 4-O-sulfotransferase Chst11 (Homo sapiens, UniProt Q9NPF2).
T3 sequence (Q9NPF2 1-352): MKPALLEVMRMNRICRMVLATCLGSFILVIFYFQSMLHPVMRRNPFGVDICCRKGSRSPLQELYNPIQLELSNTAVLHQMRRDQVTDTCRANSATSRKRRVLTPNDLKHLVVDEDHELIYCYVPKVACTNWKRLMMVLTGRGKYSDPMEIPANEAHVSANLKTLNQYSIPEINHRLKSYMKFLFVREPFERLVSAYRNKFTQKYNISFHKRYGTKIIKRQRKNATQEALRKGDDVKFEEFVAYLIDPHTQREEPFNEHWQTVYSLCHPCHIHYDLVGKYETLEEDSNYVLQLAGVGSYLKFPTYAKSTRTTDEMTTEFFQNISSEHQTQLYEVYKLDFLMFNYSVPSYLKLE
Put plainly: sulfotransferase specificity panel. The class given is biochemical.

Data set [10] concerns the target T4, Sult1e1 (Homo sapiens, UniProt P49888).
T4 sequence (P49888 1-294): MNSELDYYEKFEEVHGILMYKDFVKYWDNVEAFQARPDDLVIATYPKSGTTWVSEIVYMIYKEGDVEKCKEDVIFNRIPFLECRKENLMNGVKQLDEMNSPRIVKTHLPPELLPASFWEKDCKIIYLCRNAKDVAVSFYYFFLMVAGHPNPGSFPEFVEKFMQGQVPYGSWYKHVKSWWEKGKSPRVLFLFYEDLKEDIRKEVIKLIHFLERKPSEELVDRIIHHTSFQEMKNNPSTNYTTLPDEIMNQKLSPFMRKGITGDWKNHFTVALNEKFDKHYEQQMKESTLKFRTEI
Put plainly: sulfotransferase specificity panel. The class given is biochemical.

The target of data set [11] is T2, Chst15. Put plainly: pre-incubation and ten-fold dilution experiments. The format is biochemical.
For data set [12], the target named is T2, Chst15. Put plainly: sulfotransferase specificity panel. The class given is biochemical.
Data set [13] has as its target T2, Chst15. Put plainly: enzyme-coupled fluorescence assay. The format is biochemical.
Data set [14] in a line: liver microsome stability. The format is in vitro ADME. Conditions: human.
A short description of data set [15]: liver microsome stability. The class given is in vitro ADME. Conditions: rat.
Data set [16] concerns Neu7 astrocytes. Put plainly: cell-surface CS-E expression, immunostaining with CS-E-specific antibody. The class given is cell-based. The procedure, abridged: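 Neu7 astrocytes were treated with test compound, with chlorate as comparator. Cells were co-stained with a CS-E-specific antibody and the nuclear stain DAPI, and average anti-CS-E fluorescence per condition was quantified from images. Mean ± S.E.M. of three experiments, 20-100 cells per experiment.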

Data set [17] addresses T5, Sult2b1b (Homo sapiens, UniProt O00204).
T5 sequence (O00204 1-365): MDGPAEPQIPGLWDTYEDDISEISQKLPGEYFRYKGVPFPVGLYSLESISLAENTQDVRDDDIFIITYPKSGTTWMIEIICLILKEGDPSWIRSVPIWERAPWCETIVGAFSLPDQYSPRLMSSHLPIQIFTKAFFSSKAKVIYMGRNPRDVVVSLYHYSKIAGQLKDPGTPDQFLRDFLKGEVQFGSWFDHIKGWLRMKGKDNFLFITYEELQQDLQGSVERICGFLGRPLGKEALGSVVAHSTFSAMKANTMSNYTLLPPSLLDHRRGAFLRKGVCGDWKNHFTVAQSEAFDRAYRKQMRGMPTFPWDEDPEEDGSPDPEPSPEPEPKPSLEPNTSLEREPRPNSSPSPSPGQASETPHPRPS
Put plainly: sulfotransferase specificity panel. The class given is biochemical.

The subject of data set [18] is Sult1c1. Put plainly: Sult1c1 counter-screen. The format is biochemical. The note with it: concentrations tested 3-100 μM. Background: The purpose of a counterscreen is to sort out artefacts and off-target activity.
Data set [19] concerns the target T6, Sult2b1a (Homo sapiens, UniProt O00204).
T6 sequence (O00204 1-350 isoform O00204-2): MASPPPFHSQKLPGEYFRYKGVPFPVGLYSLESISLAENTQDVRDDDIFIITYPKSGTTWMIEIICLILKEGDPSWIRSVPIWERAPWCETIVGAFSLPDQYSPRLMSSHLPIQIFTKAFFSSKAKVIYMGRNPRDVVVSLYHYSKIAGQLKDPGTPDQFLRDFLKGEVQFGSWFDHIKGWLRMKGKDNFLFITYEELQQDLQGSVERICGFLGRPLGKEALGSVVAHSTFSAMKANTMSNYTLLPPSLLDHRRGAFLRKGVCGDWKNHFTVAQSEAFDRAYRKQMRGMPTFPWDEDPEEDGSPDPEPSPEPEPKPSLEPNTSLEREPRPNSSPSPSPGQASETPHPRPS
Put plainly: sulfotransferase specificity panel. The class given is biochemical.

The mark [20] stands for this setting: high concentrations of sodium chlorate, compared to untreated cells.

Here are results for two molecules from PMC5896753 (ACS chemical biology, 2017).

Broadly, the IC50 is the concentration at which inhibition is half-maximal. The low end stands for inhibition by little substance, the high end for a need for much substance. As a reminder, the clearance is the volume of plasma or blood freed of the substance per unit of time. A higher clearance goes with a high capacity for elimination. A word on the half-life: it is the time needed for the level to fall by half in the phase considered. The low end stands for rapid decline, the high end for slow decline. As a reminder, the Ki is a dissociation constant, usually derived from enzyme kinetics or from competition with a known ligand. High values mean weaker binding, low ones tighter binding. Regarding `COc1cc(/C=C(\C#N)C(=O)Nc2ccc(Cl)cc2Cl)cc(Br)c1O` [Compound 34], the half-maximal inhibitory concentration (IC50) in data set [1] lay in the range of 2000 to 2500 nM; in data set [3], 2000 to 2500 nM; in [9] it was 2000 to 2500 nM; in data set [10] it was 19000 to 42000 nM; in data set [12], 2000 to 2500 nM; in [17], 19000 to 42000 nM. In addition, the 50% inhibitory concentration (IC50) in data set [19] was 19000 to 42000 nM. The “stability in liver microsomes based on intrinsic clearance” value in data set [2], in data set [14] and in data set [15] was “good stability” in each case. Besides, the CS-E expression entry in [4] is recorded as “significant loss of CS-E expression”. The inhibition at 25 µM in data set [5] (Astrocyte, read-out: reduction in the CS-E sulfation motif on secreted CSPGs) was 67.8 ± 10.9%. Besides, the “neurite crossing of CSPG boundary” value in data set [6] was “crossed more freely”. This molecule also gave a clearance in data set [7] of 21 mL/min/kg. This molecule also had a half-life in data set [7] of 1.6 h. Moreover, in data set [8], the “Relative Inhibition” value turned out to be 1.35 ± 0.12. Moreover, the “effect of pre-incubation time on Chst15 inhibition” value in [11] (inhibitor pre-incubated with Chst15 for various lengths of time) is reported as “Longer pre-incubation times lead to greater inhibition of the enzyme”. In addition, the “Chst15 activity in ten-fold dilution experiments” value in [11] (up to 100 μM of 34) is reported as “rapidly restored”. Also, the “specificity for GAG sulfotransferases compared to cytosolic sulfotransferases” value in data set [12] (GAG vs cytosolic sulfotransferases) is reported as 8- to 18 fold. Moreover, the mode of inhibition result in [13] (CS-A substrate concentration varied) was “mixed mode of inhibition”; in data set [13] (PAPS concentration varied, fixed CS-A (10 mM)), “competitive mode of inhibition”. Further, the Ki in [13] (CS-A substrate concentration varied, pseudo first-order PAPS concentration) is 1430 nM; in data set [13] (PAPS concentration varied, fixed CS-A acceptor substrate (10 mM)) it was 770 nM. The “cell-surface CS-E expression” value in [16] (10 μM or 25 μM) is given as “significant, dose-dependent decrease”. For the same molecule, the “activity against Sult1c1” value in [18] is given as “no activity”.
On to `[Na+].[O-][Cl+2]([O-])[O-]` [sodium chlorate], for which, in data set [5] (setting [20]), the “decrease in CS-E of secreted CSPGs” value was found to be 31.6 ± 10.9% and the “increase in uCS of secreted CSPGs” value is given as 39.7 ± 15.6%. In addition, the “cell-surface CS-E expression” value in data set [16] (doses as high as 25 mM, compared to 34) is reported as “did not reduce CS-E levels to as large an extent”.
